ChEMBL document CHEMBL1143493, “Synthesis of 2-[3,5-substituted pyrazol-1-yl]-4,6-trisubstituted triazine derivatives as antimalarial agents” (2005)
≈ marks a conversion by molar mass, not a printed value.

System: Plasmodium falciparum
Test: Minimum inhibitory concentration against Plasmodium falciparum NF-54 after 40 hrs
Assay type: functional
In short: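 Rieckmann-type microassay. NF-54 is kept in RPMI-1640 with 25 mM Hepes, 1% D-glucose, 0.23% NaHCO3 and 10% heat-inactivated human serum, then synchronized to ring stage with 5% D-sorbitol. Ring-stage parasites at about 1% parasitemia and 3% hematocrit are exposed in duplicate to […] for 36–40 h at 37 °C in a candle jar. Maturation is read on Giemsa smears. MIC is the concentration that completely blocks schizont maturation.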

SMILES	MIC [µg/mL]
COc1ccccc1CN1CCN(c2nc(N3CCN(Cc4ccccc4OC)CC3)nc(-n3nc(-c4cc(OC)c(OC)c(OC)c4)cc3SC)n2)CC1	50 (≈ 65.1 µM)
COc1cc(-c2cc(SC)n(-c3nc(NC4CCCCC4)nc(NC4CCCCC4)n3)n2)cc(OC)c1OC	2 (≈ 3.61 µM)
COc1cc(-c2cc(SC)n(-c3nc(N4CCOCC4)nc(N4CCOCC4)n3)n2)cc(OC)c1OC	> 50
COc1cc(-c2cc(SC)n(-c3nc(N4CCCCC4)nc(N4CCCCC4)n3)n2)cc(OC)c1OC	> 50
COc1cc(-c2cc(SC)n(-c3nc(Nc4ccccc4C)nc(Nc4ccccc4C)n3)n2)cc(OC)c1OC	1 (≈ 1.76 µM)
COc1cc(-c2cc(SC)n(-c3nc(NCCCN4CCOCC4)nc(NCCCN4CCOCC4)n3)n2)cc(OC)c1OC	10 (≈ 15.5 µM)
COc1ccccc1CN1CCN(c2nc(N3CCN(Cc4ccccc4OC)CC3)nc(-n3nc(-c4ccc(OC)c(OC)c4)cc3SC)n2)CC1	50 (≈ 67.8 µM)
COc1ccc(-c2cc(SC)n(-c3nc(Nc4ccccc4C)nc(Nc4ccccc4C)n3)n2)cc1OC	10 (≈ 18.5 µM)
COc1ccc(-c2cc(SC)n(-c3nc(N4CCN(c5ccccc5)CC4)nc(N4CCN(c5ccccc5)CC4)n3)n2)cc1OC	10 (≈ 15.4 µM)
COc1cc(-c2cc(SC)n(-c3nc(N4CCN(c5ccccc5)CC4)nc(N4CCN(c5ccccc5)CC4)n3)n2)cc(OC)c1OC	50 (≈ 73.5 µM)
COc1cc(-c2cc(SC)n(-c3nc(N4CCN(Cc5ccccc5)CC4)nc(N4CCN(Cc5ccccc5)CC4)n3)n2)cc(OC)c1OC	50 (≈ 70.6 µM)
COc1cc(-c2cc(SC)n(-c3nc(NCc4ccccc4)nc(NCc4ccccc4)n3)n2)cc(OC)c1OC	2 (≈ 3.51 µM)
COc1ccc(-c2cc(SC)n(-c3nc(N4CCN(Cc5ccccc5)CC4)nc(N4CCN(Cc5ccccc5)CC4)n3)n2)cc1OC	2 (≈ 2.95 µM)
COc1ccc(-c2cc(SC)n(-c3nc(NCCCN4CCOCC4)nc(NCCCN4CCOCC4)n3)n2)cc1OC	10 (≈ 16.3 µM)
CC1(C)N=C(N)N=C(N)N1c1ccc(Cl)cc1 [CYCLOGUANIL]	64 (≈ 254 µM)

The remaining lines, values ahead:

MIC [µg/mL]	SMILES
2 (≈ 3.41 µM)	COc1ccc(-c2cc(SC)n(-c3nc(NCCN4CCOCC4)nc(NCCN4CCOCC4)n3)n2)cc1OC
50 (≈ 95.5 µM)	COc1ccc(-c2cc(SC)n(-c3nc(NC4CCCCC4)nc(NC4CCCCC4)n3)n2)cc1OC
1 (≈ 1.62 µM)	COc1cc(-c2cc(SC)n(-c3nc(NCCN4CCOCC4)nc(NCCN4CCOCC4)n3)n2)cc(OC)c1OC
> 50	COc1ccc(-c2cc(SC)n(-c3nc(NCc4ccccc4)nc(NCc4ccccc4)n3)n2)cc1OC
10 (≈ 20 µM)	COc1ccc(-c2cc(SC)n(-c3nc(N4CCOCC4)nc(N4CCOCC4)n3)n2)cc1OC
> 50	COc1cc(-c2cc(SC)n(-c3nc(N4CCc5ccccc5C4)nc(N4CCc5ccccc5C4)n3)n2)cc(OC)c1OC
50 (≈ 84.5 µM)	COc1ccc(-c2cc(SC)n(-c3nc(N4CCc5ccccc5C4)nc(N4CCc5ccccc5C4)n3)n2)cc1OC
10 (≈ 20.2 µM)	COc1ccc(-c2cc(SC)n(-c3nc(N4CCCCC4)nc(N4CCCCC4)n3)n2)cc1OC
